Experimental data gathered from unrelated publications.
Compare with care: the assays were run in different laboratories.
Target: Dual specificity mitogen-activated protein kinase kinase 2 (MAP2K2, Homo sapiens, UniProt P36507)

SMILES | read-out | action | technique | tested at | quantity | result
CN1CCN(c2cnc3c(C4CCN(C(=O)c5ccc(OC(F)(F)F)cc5N)CC4)ncnc3c2)CC1 | cell-free assay | – | competition with immobilised ligand | 1 µM | remaining binding | 100%
Cc1ccc(C(=O)NCc2ccsc2)cc1C#Cc1cn(C(C)C)c2ncnc(N)c12 | enzyme activity | inhibitor | – | 1 µM | activity vs control | 81%
COc1cc(Nc2cnc(C#N)c(O[C@H](C)CN(C)C)n2)ncc1-c1cnn(C)c1 | enzyme activity | inhibitor | radiometric | 1 µM | remaining activity | 76%
COc1cc(/C=C/C(=O)CC(=O)/C=C/c2ccc(O)c(OC)c2)ccc1O | enzyme activity | inhibitor | – | 1 µM | activity vs control | 91%
CN(C(=O)c1ccccc1)c1cc(N(C)c2ccc3c(c2)CCc2ccc(C(=O)NCCN4CCOCC4)cc2C3=O)ccc1F | cell-free assay | – | competition with immobilised ligand | 1 µM | remaining binding | 100%
COc1cc2ncnc(Nc3ccc(Oc4ccccc4)cc3C)c2cc1OC | enzyme activity | inhibitor | – | 1 µM | inhibition | 41%
CC(C)(C)c1nc2c(s1)c1nc(N)ncc1c1ccc(NS(=O)(=O)c3c(F)cccc3F)c(F)c12 | enzyme activity | inhibitor | radiometric | 1 µM | remaining activity | 92%
Cn1c2c(Cl)c(Cl)ccc2c2cc[nH]c(=O)c21 | thermal stability | – | DSF | 10 µM | ΔTm | -0.5 °C
FC(F)(F)Oc1cccc(-c2cnc3ccc(-c4ccncc4)nn23)c1 | enzyme activity | inhibitor | radiometric | 1 µM | activity vs control | 84%
O=S(=O)(NC1CCC(c2cc(F)ccc2F)(S(=O)(=O)c2ccc(Cl)cc2)CC1)C(F)(F)F (stereo not shown) | cell-free assay | – | competition with immobilised ligand | 1 µM | remaining binding | 100%
Cn1c2c(c3ccc(Cl)c(Cl)c31)C(C#N)C(C)(C)NC2=O (stereo not shown) | thermal stability | – | DSF | 10 µM | ΔTm | -0.5 °C
CCOc1cc(-c2nncn2C)ccc1Nc1ncc2cc(C)nc(NCC(C)(C)C)c2n1 | enzyme activity | inhibitor | FRET | 1 µM | inhibition | 18%
CCc1ccccc1C(=O)Nc1n[nH]c2c(C)c(F)c(C3C(C#N)=C(C)N(C)C(C)=C3C#N)cc12 | cell-free assay | – | competition with immobilised ligand | 1 µM | remaining binding | 100%
CN1CCC2(CC1)NC(=O)c1c(c3ccc(Cl)c(Cl)c3n1C)C2C#N (racemic) | thermal stability | – | DSF | 10 µM | ΔTm | -0.3 °C
C#Cc1cccc(Nc2ncnc3cc(OCCOC)c(OCCOC)cc23)c1 | cell-free assay | – | – | 0.5 µM | remaining signal | 105%
O=C(Nc1cnn(-c2csc(C(=O)NC3COC3)c2)c1)Nc1ccccc1Cl | enzyme activity | inhibitor | – | 5 µM | remaining activity | 92.2%

SMILES | read-out | action | technique | tested at | quantity | result
CCN1CCC2(CC1)NC(=O)c1c(c3ccc(Cl)c(Cl)c3n1C)C2C#N (racemic) | thermal stability | – | DSF | 10 µM | ΔTm | -0.1 °C
O=C(CSc1nc2nccnc2c(=O)n1CCc1ccccc1)Nc1nccs1 | enzyme activity | inhibitor | – | 10 µM | inhibition | -3%
CCCOc1ccc([C@H]2[C@H](C(=O)O)[C@@H](c3ccc4c(c3)OCO4)CN2CC(=O)Nc2c(CC)cccc2CC)cc1 | cell-free assay | – | competition with immobilised ligand | 1 µM | remaining binding | 62%
Cn1c(=O)n(-c2ccc(C(C)(C)C#N)cc2)c2c3cc(-c4cnc5ccccc5c4)ccc3ncc21 | enzyme activity | inhibitor | – | 10 µM | remaining activity | 86%
CNC(=O)c1ccc(Nc2ncc(C(F)(F)F)c(NCc3nccnc3N(C)S(C)(=O)=O)n2)cc1 | cell-free assay | – | competition with immobilised ligand | 0.1 µM | remaining binding | 100%
O=C1NC(=O)c2cc(Nc3ccc(F)cc3)c(Nc3ccc(F)cc3)cc21 | cell-free assay | – | – | 0.5 µM | remaining signal | 89.5%
CCC1(CC)NC(=O)c2c(c3ccc(Cl)c(Cl)c3n2C)C1C#N (stereo not shown) | thermal stability | – | DSF | 10 µM | ΔTm | -0.4 °C
Cc1ccc(NC(=O)c2ccc(CN3CCN(C)CC3)cc2)cc1Nc1nc(-c2cccnc2)cs1 | cell-free assay | – | – | 0.5 µM | remaining signal | 114%
Nc1ncnc2occ(-c3ccc(NC(=O)Nc4cc(C(F)(F)F)ccc4F)cc3)c12 | cell-free assay | inhibitor | – | 20 µM | remaining signal | 7.1%
FC(F)c1nc2ccccc2n1-c1nc(N2CCOCC2)nc(N2CCOCC2)n1 | enzyme activity | inhibitor | – | 10 µM | remaining activity | 95%
CS(=O)(=O)N1CCCC(NC(=O)[C@H](CCC2CCCCC2)NC(=O)c2ccc(CNc3ncnc4c3nnn4-c3ccccc3)cc2)C1 (stereo partly shown) | cell-free assay | – | competition with immobilised ligand | 0.1 µM | remaining binding | 90%
Cc1sc(C(=O)NC2COC2)cc1-n1cc(NC(=O)Nc2c(F)cccc2Cl)cn1 | enzyme activity | inhibitor | – | 10 µM | remaining activity | 99.5%
CN([C@@H]1CCc2c(CC(=O)O)c3cc(S(C)(=O)=O)ccc3n2C1)S(=O)(=O)c1ccc(F)cc1 | cell-free assay | – | competition with immobilised ligand | 1 µM | remaining binding | 95%
Cn1c2c(c3ccc(Cl)c(Cl)c31)C(C#N)C1(CCOCC1)NC2=O (stereo not shown) | thermal stability | – | DSF | 10 µM | ΔTm | -0.4 °C
COc1cc(-c2cc(-c3ccc(N4CCNCC4)cc3)cnc2C)cc(OC)c1OC | enzyme activity | inhibitor | – | 0.1 µM | inhibition | 4%
